Data reported in paper PMC7318623 (Chemmedchem, 2020).

What was measured:
[1] = molecular target: T1, PPARγ (Homo sapiens, UniProt P37231); assay: PPARγ luciferase transactivation assay; assay type: cell-based
T1 sequence (P37231 238-503 limits assumed): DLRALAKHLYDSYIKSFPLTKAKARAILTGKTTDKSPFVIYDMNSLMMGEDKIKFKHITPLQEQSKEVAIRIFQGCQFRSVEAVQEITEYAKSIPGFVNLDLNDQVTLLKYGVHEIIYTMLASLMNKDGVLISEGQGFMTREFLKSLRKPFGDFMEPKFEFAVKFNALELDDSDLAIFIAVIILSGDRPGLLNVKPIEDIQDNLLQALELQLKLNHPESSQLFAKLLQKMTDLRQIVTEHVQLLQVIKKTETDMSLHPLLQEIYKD

[2] = system: K562‐resistant cells; assay: Induction of cell death by PI FACS analyses, without or with imatinib; assay type: cell-based; conditions: for cell death rate, compound in combination with imatinib: 10 μM compound + 1 μM imatinib
[3] = system: COS‐7 cells; assay: Modified MTT assay; assay type: cell-based, monkey; conditions: non-malignant COS-7 cells
In short: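 COS-7 cells seeded 2×10³ per well in triplicate, then 24 h in humidified 5% CO2/95% air at 37 °C before dosing. Test compound added at 20 μM alongside a DMSO vehicle control (DMSO ≤0.1% final) and incubated 72 h. Metabolic activity read by the EZ4U modified MTT (formazan) assay and expressed relative to vehicle control set at 100%. Mean + SD, ≥3 independent experiments, three replicates each.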

SMILES | EC50 [1] | cell death rate, compound in combination with imatinib ([2]; 72 h) | also measured
O=C(O)c1ccccc1-c1ccc(Cn2c3ccccc3c3ccccc32)cc1 [3 a, 4′‐((9H‐Carbazol‐9‐yl)methyl)‐[1,1′‐biphenyl]‐2‐carboxylic acid] | 10.4 ± 3.9 µM |  | 
CCCc1nc2cc(Br)ccc2n1Cc1ccc(-c2ccccc2C(=O)OC)cc1 [5 b, Methyl 4′‐((5‐bromo‐2‐propyl‐1H‐benzo[d]imidazol‐1‐yl)methyl)‐[1,1′‐biphenyl]‐2‐carboxylate] |  | 31% | 
CCCc1nc2ccc(Br)cc2n1Cc1ccc(-c2ccccc2C(=O)OC)cc1 [6‐Br‐CO2CH3, methyl 4′‐((6‐bromo‐2‐propyl‐1H‐benzo[d]imidazol‐1‐yl)methyl)‐[1,1′‐biphenyl]‐2‐carboxylate] |  | 63% | 
Cc1ccc(NC(=O)c2ccc(CN3CCN(C)CC3)cc2)cc1Nc1nccc(-c2cccnc2)n1 [imatinib, reference compound] |  |  | cell death, imatinib alone ([2]; 1 μM imatinib, K562-resistant (KD225) cells): 10–20%
O=C(O)c1ccccc1-c1ccc(Cn2c3ccccc3c3cc(Br)ccc32)cc1 [6 a, 4′‐((3‐Bromo‐9H‐carbazol‐9‐yl)methyl)‐[1,1′‐biphenyl]‐2‐carboxylic acid] | 5.68 ± 1.07 µM |  | 
CCCc1nc2ccccc2n1Cc1ccc(-c2ccccc2C(=O)OC)cc1 [2 b, Methyl 4′‐((2‐propyl‐1H‐benzo[d]imidazol‐1‐yl)methyl)‐[1,1′‐biphenyl]‐2‐carboxylate] |  | 80% | cell death rate, compound alone ([2]; 10 μM compound, 72 h, without imatinib): 21%; cytotoxicity per se (in words) [3]: did not exert cytotoxicity per se; PPARγ activation at 20 μM ([1]; compound at 20 μM, relative to pioglitazone 10 μM = 100 %): about 36%
CCCc1nc2c(C)cc(-c3nc4ccccc4n3C)cc2n1Cc1ccc(-c2ccccc2C(=O)O)cc1 [telmisartan, reference compound] | 4.78 ± 0.79 µM |  | 
CCc1c(C)n(Cc2ccc(-c3ccccc3C(=O)O)cc2)c2ccc(Br)cc12 [6 c, 4′‐((5‐Bromo‐3‐ethyl‐2‐methyl‐1H‐indol‐1‐yl)methyl)‐[1,1′‐biphenyl]‐2‐carboxylic acid] | 9.52 ± 0.74 µM |  | 
CCc1c(C)n(Cc2ccc(-c3ccccc3C(=O)O)cc2)c2ccccc12 [3 c, 4′‐((3‐Ethyl‐2‐methyl‐1H‐indol‐1‐yl)methyl)‐[1,1′‐biphenyl]‐2‐carboxylic acid] | 6.86 ± 1.58 µM |  | 
CCCc1nc2ccccc2n1Cc1ccc(-c2ccccc2C(=O)O)cc1 [3 b, 4′‐((2‐Propyl‐1H‐benzo[d]imidazol‐1‐yl)methyl)‐[1,1′‐biphenyl]‐2‐carboxylic acid] | 6.98 ± 1.06 µM | 31% | 
